Compound activity as filed in PubChem.
TAAR1 ag: human TAAR1 agonists, primary screen, Fluo-8 calcium fluorescence, CHO RD-HGA16 cells. vehicle wells 0%, saturating PEA agonist 100%. hit rate 0.99% among 360,000. Trace amine-associated receptor 1 (Homo sapiens), Q96RJ0. activation, % at 3 µM;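 active means activation above the mean activation of all test compounds in the run plus 3 SD, cut at about 38% in these data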
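Benchmarks: low control DMSO, high control PEA (EC100); System: CHO RD-HGA16 cells carrying human TAAR1 plus Gα16; Detection: Fluo-8 fluorescence, 5 s baseline then 140 s kinetic read; Schedule: 17-24 h plating, Fluo-8 75 min 37 °C, 30 min RT; Read-out basis: % activation from peak over basal fluorescence ratio, DMSO-to-PEA scaled.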
CHO parental Ca: ATP-evoked calcium signal inhibitors, parental CHO, primary screen, counter-screen for OX1R antagonist project, cell-based, fluorescence, Fluo-8 calcium dye; parental CHO-K1, ATP-induced calcium, Fluo-8 fluorescence; inhibition, % at 5.6 µM; AID 463079, 2010; hit rate 0.63% among 330,000;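 active means inhibition above that plate's mean sample inhibition plus 3 SD, cut at about 26% in these data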
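Material – parental CHO cells · Reagent – ATP stimulus · Compound – single nominal dose of 5.6 µM per compound · Detection – Fluo-8 fluorescence · Read-out basis – percent inhibition of calcium signal · Controls – ATP-challenged DMSO wells low, unchallenged DMSO wells high · Repeats – no replicates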
TAAR1 antag: human TAAR1 antagonists, primary screen, Fluo-8 calcium fluorescence, CHO RD-HGA16 cells. Trace amine-associated receptor 1 (Homo sapiens), Q96RJ0. AID 624466, 2012. inhibition, % at 3 µM. antagonist. hit rate 1.5% among 360,000;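 active means inhibition above a per-plate cutoff, the mean inhibition of test compounds on that plate plus 3 SD, cut at about 49% in these data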
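Material: RD-HGA16 CHO cells with stable hTAAR1 and Gα16; Dosing: single nominal final test compound concentration of 3 µM; Schedule: seeding 17-24 h prior, 75-min 37 °C, 30-min RT dye loading; Detection: kinetic Fluo-8 calcium fluorescence measurement; Measure: % inhibition from peak post-agonist over basal fluorescence ratio; Benchmarks: vehicle and agonist controls.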
OX1R antag-1: antagonists of human orexin 1 receptor (OX1R); OX1R-expressing cells, FRET antagonist read-out; inhibition, % at 6.6 µM; hit rate 1.8% among 330,000; AID 485270, 2010; in the data active means inhibition mostly above about 38%, no sharp cut-off; inactive means mostly below about 40%
OX1R antag-2: OX1R (HCRTR1) antagonists, primary screen, fluorescence, CHO/OX1R cells, Fluo-8 calcium, orexin A. Orexin/Hypocretin receptor type 1 (Homo sapiens), O43613. Fluo-8 calcium fluorescence. inhibition, % at 5 µM. hit rate 0.43% among 330,000. AID 434989, 2010;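 active means inhibition above its plate's threshold, mean inhibition of all tested compounds on the plate plus 3 SD, cut at about 37% in these data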
GPR7 antag: GPR7 receptor antagonists, primary screen, cell-based, fluorescence, single concentration | GPR7-expressing cells, fluorescence antagonist assay | hit rate 1.1% among 290,000 | AID 1861, 2009 | inhibition, % at 4.4 µM; in the data active means inhibition above about 16%, passing the limit was not always enough;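 further: cells stimulated with the agonist NPW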
Target sequence (P48145 whole entry, looked up): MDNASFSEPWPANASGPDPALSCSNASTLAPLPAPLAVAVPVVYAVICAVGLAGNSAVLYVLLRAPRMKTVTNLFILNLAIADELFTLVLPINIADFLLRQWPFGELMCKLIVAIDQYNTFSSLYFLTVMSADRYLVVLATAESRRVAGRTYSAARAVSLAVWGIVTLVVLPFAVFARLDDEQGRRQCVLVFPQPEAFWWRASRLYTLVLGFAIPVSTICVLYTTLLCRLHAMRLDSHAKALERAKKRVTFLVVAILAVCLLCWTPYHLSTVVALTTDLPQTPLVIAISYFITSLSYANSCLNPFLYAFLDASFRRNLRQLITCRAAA
Numbers stand for hits; i = inactive; nt = no result shown. Most compounds without a hit are left out; they make up all but 4.6% or so of the library.

SMILES	TAAR1 ag	CHO parental Ca	TAAR1 antag	OX1R antag-1	OX1R antag-2	GPR7 antag
O=C(NCCSc1c(-c2ccccc2)[nH]c2ccccc12)c1cc2ccccc2oc1=O	i	i	i	56	i	i
O=C(NCCCN1CCOCC1)C(=O)N/N=C/c1cccc2ccccc12	i	i	i	49.0	i	i
COc1ccccc1NC(=O)Nc1nc(CC(=O)NCc2ccccn2)cs1	i	i	i	i	i	nt
Cc1cc(C)c(OCC(=O)Nc2cccc(NC(=O)c3ccco3)c2)c(Br)c1	i	32	52	64	i	i
CCCC(=O)Nc1ccc(Cl)c(NC(=S)NC(=O)C(C)C)c1	i	i	i	i	i	i
COc1ccc(N2C(=O)CN(Cc3cc(OC)c(OC)c(OC)c3)C2=S)cc1	i	i	i	47.3	i	i
CCOc1ccccc1NC(=O)CSc1nc2nc(-c3cccs3)cc(C(F)(F)F)c2c(=O)[nH]1	i	i	i	47	i	i
CCN(CC)C(c1ccc(C)cc1)c1nnnn1C1CCCCC1 (configuration not stated)	i	26	i	i	i	i
COc1ccc(S(=O)(=O)N2CCCCCC2)cc1NC(=O)c1c2c(nc3ccccc13)CCN(Cc1ccccc1)C2	i	i	i	i	i	i
NS(=O)(=O)c1cccc(NC(=O)COC(=O)c2cc(-c3ccc(Cl)cc3)nc3ccccc23)c1	i	i	i	i	i	i
Cc1cccc2cc3c(N)c(C(=O)Nc4ccc(N5CCOCC5)cc4)sc3nc12	i	i	i	i	i	i
CCc1cc(-c2[nH]ncc2-c2ccc([N+](=O)[O-])cc2)c(O)cc1OC	nt	60	nt	i	i	i
Cc1ccc(NC(=O)CS(=O)(=O)c2cn(C)c3ccccc23)c(C)c1	i	i	i	i	i	nt
CC[n+]1ccccc1/C=C/c1ccc(N(C)C)cc1	i	nt	i	nt	nt	i
Cc1csc2c(N3CCN(C(=O)Nc4ccc(Cl)c(Cl)c4)CC3)ncnc12	i	i	i	i	43	i
CC(C)(C)OC(=O)NCCCCCc1cn([C@@H](CO)C(=O)NCCCCCCCCCCC(=O)N2CCN(C(=O)OC(C)(C)C)CC2)nn1	i	95.7	86.8	71.0	74.2	nt
CCN(CC)Cc1c(O)ccc2c(-c3ccccc3)cc(=O)oc12	i	i	i	61	i	i
O=C(Nc1ccccc1C(=O)NCc1ccccc1)C1=CSCCO1	i	i	i	i	i	i
Cc1ccc(NC(=O)c2ccc(Br)o2)c([N+](=O)[O-])c1	i	nt	i	nt	nt	nt
Cc1ccc([C@H]2C[C@@H](O)[C@H](n3cc(-c4ccc(F)cc4)nn3)CN2C(=O)c2cccs2)cc1	i	nt	i	nt	nt	nt
COCCCn1c(C(=O)NCCN2CCOCC2)cc2c(=O)n3ccccc3nc21	i	i	i	i	i	i
COc1ccccc1C(=O)NC(=O)COC(=O)CNC(=O)c1ccc(Cl)cc1Cl	i	i	i	i	i	nt
Cc1ccc(-n2c(-c3ccc(Br)cc3)c[n+]3c2CCc2ccc4cccnc4c2-3)cc1	i	84	i	i	90	65
C[C@H](NC(=O)CCn1nnc2ccccc2c1=O)C(=O)O	i	i	i	i	i	i
O=C(N/N=C/c1cc(Cl)cc([N+](=O)[O-])c1O)c1ccc2c(c1)OCO2	i	i	i	56.4	i	i
SMILES	TAAR1 ag	CHO parental Ca	TAAR1 antag	OX1R antag-1	OX1R antag-2	GPR7 antag
S=C(Nc1ccccc1)N1CCC(C2CCN(C(=S)Nc3ccccc3)CC2)CC1	nt	i	nt	i	i	19
CC(C)OC(=O)CSc1nnc(-c2ccc(Cl)cc2Cl)o1	i	i	i	i	i	i
NS(=O)(=O)c1ccc(CCNc2ccn3nc(-c4cccc(C(F)(F)F)c4)cc3n2)cc1	i	nt	61	nt	nt	nt
COc1ccc(C2CC(C)(c3ccc(OC)cc3OC)Nc3ccccc3N2)c(OC)c1 (configuration not stated)	i	71.5	i	i	38.0	i
S=c1[nH]nc(COc2ccccc2)n1C1CCCCC1	i	i	i	i	i	i
CC1CCN(C(=O)C2CCCN(c3ncnc4c3nc3n4CCCCC3)C2)CC1 (configuration not stated)	i	i	i	i	i	i
